Experiments:
Plasmodium falciparum [1] = test: Antiplasmodial activity against blood stage forms of multidrug-resistant Plasmodium falciparum Dd2 incubated for 3 days by HRP2 detection based ELISA method; type: functional, organism-based; conditions: Dd2, 72 h
How it was run: (§1)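 Asexual blood-stage P. falciparum kept in continuous culture. Proliferation read by HRP2 ELISA. Each test used 12 serial dilutions. Values are means of at least two independent experiments, each run in duplicate.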

[2] = Inhibition of recombinant Plasmodium falciparum IspC using [3,4,5-13C3]1-Deoxy-D-xylulose 5-phosphate substrate by photometric assay
How it was run: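 Pf IspC inhibition values are mean ± SD from nine or more data points, obtained by nonlinear regression analysis.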

Plasmodium falciparum [3] = test: Antiplasmodial activity against blood stage forms of chloroquine-sensitive Plasmodium falciparum 3D7 incubated for 3 days by HRP2 detection based ELISA method; type: functional, organism-based; conditions: 3D7, 72 h; how it was run: as §1
Plasmodium falciparum [4] = test: Antiplasmodial activity against blood stage forms of chloroquine-sensitive Plasmodium falciparum D10 incubated for 3 days by HRP2 detection based ELISA method; type: functional, organism-based; conditions: D10, 72 h; how it was run: as §1
HeLa = test: Cytotoxicity against human HeLa cells; type: cell-based
How it was run: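 HeLa cytotoxicity values are the mean of two duplicate determinations.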

[5] = Selectivity index, ratio of IC50 for human HeLa cells to IC50 for blood stage forms of multidrug-resistant Plasmodium falciparum Dd2; type: toxicity, cell-based; conditions: HeLa cells versus blood stage Plasmodium falciparum Dd2, read-out: Ratio IC50
How it was run: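 Index computed as HeLa cell IC50 divided by P. falciparum Dd2 IC50. HeLa values are means of two duplicate determinations.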

Plasmodium falciparum [6] = test: Antimalarial activity against Plasmodium falciparum infected in SCID mouse engrafted with human erythrocytes assessed as reduction in parasitemia at 50 mg/kg, ip qd for 4 days relative to control; type: functional; set-up: scale not given: the % may be the effect or the level left; conditions: route intraperitoneal
How it was run: (§2)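 P. falciparum SCID mouse model with treated groups of 2 mice and a control group of 5. Dosed orally or intraperitoneally once daily on days 3, 4, 5 and 6 after infection. Blood collected on day 4 after the first treatment; parasitized erythrocytes counted as % relative to control.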

Plasmodium berghei [7] = test: Antimalarial activity against Plasmodium berghei infected in NMRI mouse assessed as mean survival time at 50 mg/kg, po qd for 4 days starting 4 hrs post infection measured on 96 hrs post infection (reference value: 4 days); type: functional
How it was run: (§3)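 Standard 4-day Peters test in P. berghei-infected mice. Compounds dissolved or suspended in 70:30 Tween 80/ethanol, then diluted 10× with water. Given at 50 mg/kg once daily, orally or intraperitoneally, at 4, 24, 48 and 72 h postinfection (n = 3 mice per group). Blood collected at 96 h. Mean survival time reported; […].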

Plasmodium berghei [8] = test: Antimalarial activity against Plasmodium berghei infected in NMRI mouse assessed as reduction in parasitemia at 50 mg/kg, po qd for 4 days starting 4 hrs post infection measured on 96 hrs post infection relative to control; type: functional; set-up: scale not given: the % may be the effect or the level left
How it was run: (§4)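 Peters 4-day suppressive test in P. berghei-infected mice, 50 mg/kg once daily orally or intraperitoneally at 4, 24, 48 and 72 h after infection. Compound dissolved or suspended in 70:30 Tween 80/ethanol, then diluted 10× with water. Groups of 3 mice. Blood taken on day 4 (96 h). Activity is the difference in mean % parasitaemia between control and treated groups, as a percent of control.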

Plasmodium berghei [9] = test: Antimalarial activity against Plasmodium berghei infected in NMRI mouse assessed as mean survival time at 50 mg/kg, ip qd for 4 days starting 4 hrs post infection measured on 96 hrs post infection (reference value: 4 days); type: functional; conditions: route intraperitoneal; how it was run: as §3
Plasmodium berghei [10] = test: Antimalarial activity against Plasmodium berghei infected in NMRI mouse assessed as reduction in parasitemia at 50 mg/kg, ip qd for 4 days starting 4 hrs post infection measured on 96 hrs post infection relative to control; type: functional; set-up: scale not given: the % may be the effect or the level left; conditions: route intraperitoneal; how it was run: as §4
Plasmodium falciparum [11] = test: Antimalarial activity against Plasmodium falciparum infected in SCID mouse engrafted with human erythrocytes assessed as reduction in parasitemia at 13 mg/kg, po qd for 4 days relative to control; type: functional; set-up: scale not given: the % may be the effect or the level left
Plasmodium falciparum [12] = test: Antimalarial activity against Plasmodium falciparum infected in SCID mouse engrafted with human erythrocytes assessed as reduction in parasitemia at 5 mg/kg, po qd for 4 days relative to control; type: functional; set-up: scale not given: the % may be the effect or the level left
Plasmodium berghei [13] = test: Antimalarial activity against Plasmodium berghei infected in NMRI mouse assessed as reduction in parasitemia at 30 mg/kg, po qd for 4 days starting 4 hrs post infection measured on 96 hrs post infection relative to control; type: functional; set-up: scale not given: the % may be the effect or the level left
Plasmodium berghei [14] = test: Antimalarial activity against Plasmodium berghei infected in NMRI mouse assessed as mean survival time at 30 mg/kg, po qd for 4 days starting 4 hrs post infection measured on 96 hrs post infection (reference value: 4 days); type: functional
Plasmodium falciparum [15] = test: Antimalarial activity against Plasmodium falciparum infected in SCID mouse engrafted with human erythrocytes assessed as reduction in parasitemia at 50 mg/kg, po qd for 4 days relative to control; type: functional; set-up: scale not given: the % may be the effect or the level left; how it was run: as §2

Row | Compound | IC50 (Plasmodium falciparum [1]) | IC50 [2] | IC50 (Plasmodium falciparum [3]) | IC50 (Plasmodium falciparum [4]) | IC50 (HeLa) | selectivity ratio [5] | further results
1 | CC(C)OC(=O)OCOP(=O)(OCOC(=O)OC(C)C)C(CCC(=O)NO)c1ccc(F)c(F)c1 (stereo not given) | 0.029 µM | > 1000 µM | 0.049 µM |  |  |  | 
2 | CCCCOC(=O)OCOP(=O)(OCOC(=O)OCCCC)C(CCC(=O)NO)c1ccc(F)c(F)c1 (stereo not given) | 0.009 µM | > 1000 µM | 0.039 µM | 0.1 µM |  |  | 
3 | O=CN(O)CCCP(=O)(O)O [FOSMIDOMYCIN] |  | 0.16 µM |  | 1.3 µM |  |  | 
4 | CN(O)C(=O)COC(c1ccc(F)c(F)c1)P(=O)(O)O (stereo not given) |  | 0.012 µM |  | 0.52 µM | > 1000 µM | > 7690 | 
5 | CN(O)C(=O)CCC(c1ccc(F)c(F)c1)P(=O)(O)O (stereo not given) |  | 0.0034 µM |  | 0.083 µM | > 1000 µM | > 2500 | Activity (Plasmodium falciparum [6]): 0%; Survival (Plasmodium berghei [7]): 6 days; Activity (Plasmodium berghei [8]): 57%; Survival (Plasmodium berghei [9]): 6.7 days; Activity (Plasmodium berghei [10]): 62%
6 | CC(C)(C)C(=O)OCOP(=O)(CCCN(O)C=O)OCOC(=O)C(C)(C)C | 0.49 µM |  | 0.48 µM | 1.8 µM |  |  | 
7 | CC(C)OC(=O)OCOP(=O)(OCOC(=O)OC(C)C)C(OCC(=O)N(C)O)c1ccc(F)c(F)c1 (stereo not given) | 0.029 µM |  | 0.035 µM | 0.031 µM |  |  | 
8 | CCN(CC)CCCC(C)Nc1ccnc2cc(Cl)ccc12 (stereo not given) [CHLOROQUINE] |  |  |  |  |  |  | Activity (Plasmodium falciparum [11]): 90%; Activity (Plasmodium falciparum [12]): 90%
9 | CCCCOC(=O)OCOP(=O)(OCOC(=O)OCCCC)C(CCC(=O)N(C)O)c1ccc(F)c(F)c1 (stereo not given) | 0.005 µM | > 1000 µM | 0.013 µM |  | 190 µM | 38000 | 
10 | O[C@@H](c1cc(C(F)(F)F)nc2c(C(F)(F)F)cccc12)[C@H]1CCCCN1 (relative stereo) [(S,R)-MEFLOQUINE] |  |  |  |  |  |  | Activity (Plasmodium berghei [13]): 99.9%; Survival (Plasmodium berghei [14]): 29 days
11 | O=C(CCC(c1ccc(F)c(F)c1)P(=O)(O)O)NO (stereo not given) | 0.65 µM | 0.0028 µM |  | 0.21 µM |  |  | 
12 | CC(=O)ON(C)C(=O)CCC(c1ccc(F)c(F)c1)P(=O)(OCOC(=O)OC(C)C)OCOC(=O)OC(C)C (stereo not given) | 0.008 µM |  | 0.013 µM | 0.061 µM | 188 µM | 23500 | 
13 | CCNC(=O)ON(C)C(=O)CCC(c1ccc(F)c(F)c1)P(=O)(OCOC(=O)OC(C)C)OCOC(=O)OC(C)C (stereo not given) | 0.012 µM | > 1000 µM | 0.014 µM | 0.072 µM | 168 µM | 14000 | Activity (Plasmodium falciparum [15]): 0%
14 | CCCCOC(=O)OCOP(=O)(OCOC(=O)OCCCC)C(OCC(=O)N(C)O)c1ccc(F)c(F)c1 (stereo not given) | 0.009 µM |  | 0.014 µM | 0.031 µM | 190 µM | 21100 | 
15 | CCOC(=O)ON(C)C(=O)CCC(c1ccc(F)c(F)c1)P(=O)(OCOC(=O)OC(C)C)OCOC(=O)OC(C)C (stereo not given) | 0.018 µM | > 1000 µM | 0.028 µM | 0.13 µM | 205 µM | 11400 | 
16 | CC(C)OC(=O)OCOP(=O)(OCOC(=O)OC(C)C)C(CCC(=O)N(C)OC(=O)C(C)(C)C)c1ccc(F)c(F)c1 (stereo not given) | 0.034 µM | > 1000 µM | 0.043 µM | 0.22 µM |  |  | 
17 | C[C@H]1[C@H](OC(=O)CCC(=O)O)O[C@@H]2O[C@@]3(C)CC[C@H]4[C@H](C)CC[C@@H]1[C@@]24OO3 [ARTESUNATE] |  |  |  |  |  |  | Activity (Plasmodium berghei [13]): 99%; Activity (Plasmodium falciparum [11]): 90%; Activity (Plasmodium falciparum [12]): 90%; Survival (Plasmodium berghei [14]): 10 days
18 | CC(C)OC(=O)OCOP(=O)(OCOC(=O)OC(C)C)C(CCC(=O)N(C)O)c1ccc(F)c(F)c1 (stereo not given) | 0.007 µM | 887 µM | 0.008 µM |  |  |  | 
19 | CC(=O)N(O)CCCP(=O)(O)O [FR-900098] | 0.16 µM | 0.015 µM | 0.16 µM | 0.35 µM |  |  | 
20 | CC(=O)N(O)CCCP(=O)(OCOC(=O)C(C)(C)C)OCOC(=O)C(C)(C)C | 0.028 µM |  | 0.041 µM |  |  |  | 
